ChEMBL document CHEMBL3739259, “Defining Key Structural Determinants for the Pro-osteogenic Activity of Flavonoids” (J Nat Prod, 2015)
Active and inactive are the calls of the source. No cut-off for these calls is given here.

Tests used:
MSC [1] = assay: (§1) Induction of osteogenic differentiation in human MSC assessed as increase in ALP activity at 5 uM using p-NPP as substrate after 9 days by colorimetric method relative to control; format: functional
Outline: (§2)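 ALP read on day 9 in passage-3 bone-marrow hMSCs cultured at high density in Os.D medium. Compound (1, 5 or 10 μM, 0.1% v/v DMSO final) was re-applied on days 0, 3 and 6. Colorimetric p-nitrophenyl phosphate method, normalised to time and cell number (pNP/min/20,000 cells). Expressed as % of untreated control; three independent triplicate experiments; one-way ANOVA versus vehicle.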

[2] = Cytotoxicity against human MSC assessed as cell viability at 1 uM treated for 6 days measured on day 7 by alamar blue assay (reference value: 96 to 101%); details: MSC cells, read-out: Activity
[3] = Cytotoxicity against human MSC assessed as cell viability at 10 uM treated for 6 days measured on day 7 by alamar blue assay (reference value: 96 to 101%); details: MSC cells, read-out: Activity
MSC [4] = assay: Induction of osteogenic differentiation in human MSC assessed as increase in ALP activity at 1 uM using p-NPP as substrate after 9 days by colorimetric method relative to control; format: functional; outline: as §2
[5] = Cytotoxicity against human MSC assessed as cell viability at 1 uM treated for 3 days measured on day 4 by alamar blue assay (reference value: 97 to 100%); details: MSC cells, read-out: Activity
[6] = Cytotoxicity against human MSC assessed as cell viability at 10 uM treated for 3 days measured on day 4 by alamar blue assay (reference value: 97 to 100%); details: MSC cells, read-out: Activity
[7] = Cytotoxicity against human MSC assessed as […] in cell number at 1 to 10 uM after 9 days by methylene blue staining based microscopy relative to control; details: 216 h
Outline: (§3)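 Passage-3 bone-marrow hMSCs, high density in Os.D medium, dosed with 1, 5 or 10 μM compound (0.1% v/v DMSO final) on days 0, 3 and 6 with medium changes. Cell number measured on day 9 by methylene blue proliferation assay. Expressed as % of untreated control; three independent triplicate experiments, mean ± SEM, one-way ANOVA versus vehicle.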

[8] = Cytotoxicity against human MSC assessed as cell viability at 1 uM measured on day 1 by alamar blue assay (reference value: 97 to 101%); details: MSC cells, read-out: Activity
[9] = Cytotoxicity against human MSC assessed as cell viability at 10 uM measured on day 1 by alamar blue assay (reference value: 97 to 101%); details: MSC cells, read-out: Activity
[10] = Induction of osteogenic differentiation in human MSC assessed as increase in ALP activity at 10 uM using p-NPP as substrate after 9 days by colorimetric method relative to control; format: functional; outline: as §2
[11] = Cytotoxicity against human MSC assessed as cell viability at 5 uM measured on day 1 by alamar blue assay (reference value: 97 to 101%); details: MSC cells, read-out: Activity
[12] = Cytotoxicity against human MSC assessed as cell viability at 5 uM treated for 3 days measured on day 4 by alamar blue assay (reference value: 97 to 100%); details: MSC cells, read-out: Activity
[13] = Cytotoxicity against human MSC assessed as cell viability at 5 uM treated for 6 days measured on day 7 by alamar blue assay (reference value: 96 to 101%); details: MSC cells, read-out: Activity
[14] = as §1; format: functional; outline: as §2
MSC [15] = assay: Induction of osteogenic differentiation in human MSC assessed as increase in ALP activity using p-NPP as substrate after 9 days by colorimetric method; format: functional; outline: as §2
[16] = Cytotoxicity against human MSC assessed as decrease in cell number at 1 to 10 uM after 9 days by methylene blue staining based microscopy relative to control; details: 216 h; outline: as §3
[17] = Cytotoxicity against human MSC assessed as decrease in cell number at 5 uM after 9 days by methylene blue staining based microscopy relative to control; details: 216 h; outline: as §3
[18] = Decrease in ALP activity in human MSC using p-NPP as substrate at 10 uM after 9 days by colorimetric method relative to control; format: functional; set-up: Activity: scale not given: the % may be the effect or the level left
Outline: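 Passage-3 bone-marrow hMSCs from healthy donors, cultured at high density in osteogenic (Os.D) medium; compound given at days 0, 3 and 6 with media change every 3 days, final 0.1% (v/v) DMSO; vehicle, 50 nM calcitriol and untreated controls. Day-9 ALP by para-nitrophenyl phosphate colorimetry, normalised to time and cell number (methylene blue); % of untreated control, 3 independent triplicate experiments ± SEM.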

[19] = Cytotoxicity against human MSC assessed as cell viability at 10 uM after 24 hrs measured on day 1 by alamar blue assay (reference value: […] +/- 1%); details: MSC cells, read-out: Activity
[20] = Decrease in ALP activity in human MSC using p-NPP as substrate at 5 uM after 9 days by colorimetric method relative to control; format: functional; set-up: Activity: scale not given: the % may be the effect or the level left; outline: as §2
[21] = Cytotoxicity against human MSC assessed as cell viability at 1 uM treated for 3 days measured on day 4 by alamar blue assay (reference value: 100 +/- 1%); details: MSC cells, read-out: Activity
[22] = Cytotoxicity against human MSC assessed as cell viability at 5 uM treated for 3 days measured on day 4 by alamar blue assay (reference value: 100 +/- 1%); details: MSC cells, read-out: Activity
[23] = Cytotoxicity against human MSC assessed as cell viability at 10 uM treated for 3 days measured on day 4 by alamar blue assay (reference value: 100 +/- 1%); details: MSC cells, read-out: Activity
[24] = Cytotoxicity against human MSC assessed as cell viability at 10 uM treated for 6 days measured on day 7 by alamar blue assay (reference value: 98%); details: MSC cells, read-out: Activity
[25] = Cytotoxicity against human MSC assessed as cell viability at 5 uM treated for 6 days measured on day 7 by alamar blue assay (reference value: 98%); details: MSC cells, read-out: Activity
[26] = Cytotoxicity against human MSC assessed as cell viability at 1 uM measured on day 1 by alamar blue assay (reference value: […] +/- 1%); details: MSC cells, read-out: Activity
[27] = Cytotoxicity against human MSC assessed as decrease in cell number at 10 uM after 9 days by methylene blue staining based microscopy relative to control; details: 216 h; outline: as §3
[28] = Cytotoxicity against human MSC assessed as cell viability at 1 uM treated for 6 days measured on day 7 by alamar blue assay (reference value: 98%); details: MSC cells, read-out: Activity
[29] = Cytotoxicity against human MSC assessed as cell viability at 5 uM after 24 hrs measured on day 1 by alamar blue assay (reference value: […] +/- 1%); details: MSC cells, read-out: Activity

SMILES | Activity (MSC [1]) | viability at 144 h, 1 µM [2] | viability at 144 h, 10 µM [3] | Activity (MSC [4]) | viability at 72 h, 1 µM [5] | viability at 72 h, 10 µM [6] | viability at 1 day, 1 µM [8] | viability at 1 day, 10 µM [9] | fold change (FC) [10] | viability at 1 day, 5 µM [11] | viability at 72 h, 5 µM [12] | viability at 144 h, 5 µM [13] | Activity [10] | Activity [16] | Activity [20] | fold change (FC) [18] | further results
COc1ccc([C@@H]2CC(=O)c3c(O)cc(O)cc3O2)cc1O [HESPERETIN] | inactive | 97% | 98% | inactive | 98% | 103% | 102% | 96% | 1.72 | 95% | 102% | 99% |  |  |  |  | Activity [7]: Toxic
O=c1c(O)c(-c2ccc(O)cc2)oc2cc(O)cc(O)c12 [KAEMPFEROL] |  | 100% | 97% | inactive | 97% | 98% | 96% | 104% | 1.32 | 104% | 98% | 100% | 268% |  |  |  | Activity [14]: 237%; fold change (FC) [14]: 1.52; Activity (MSC [15]): Dose-dependent effect; Activity [7]: Toxic
COc1ccc(-c2oc3cc(O)cc(O)c3c(=O)c2O)cc1O [TAMARIXETIN] |  | 94% | 93% | inactive | 97% | 93% | 105% | 102% | 1.32 | 102% | 97% | 96% |  | Toxic |  |  | fold change (FC) [14]: 1.52; Activity (MSC [15]): Dose-dependent effect
O=c1cc(-c2cc(O)c(O)c(O)c2)oc2cc(O)cc(O)c12 [TRICETIN] |  |  |  | inactive |  |  |  |  |  |  |  |  |  |  | 99% |  | fold change (FC) [17]: 0.68; Activity [18]: 79%; viability at 24 h, 10 µM [19]: 104%; viability at 72 h, 1 µM [21]: 99%; viability at 72 h, 5 µM [22]: 95%; viability at 72 h, 10 µM [23]: 95%; viability at 144 h, 10 µM [24]: 94%; viability at 144 h, 5 µM [25]: 94%; viability at 1 day, 1 µM [26]: 108%; fold change (FC) [27]: 0.47; viability at 144 h, 1 µM [28]: 97%; viability at 24 h, 5 µM [29]: 106%
O=C1C[C@@H](c2ccc(O)c(O)c2)Oc2cc(O)cc(O)c21 [ERIODICTYOL] | inactive | 101% | 101% | inactive | 103% | 102% | 102% | 99% |  | 98% | 102% | 102% | 111% |  | 98% |  | 
O=C(O[C@@H]1Cc2c(O)cc(O)cc2O[C@@H]1c1cc(O)c(O)c(O)c1)c1cc(O)c(O)c(O)c1 [EPIGALOCATECHIN GALLATE] | inactive | 101% | 102% | inactive | 93% | 89% | 101% | 90% |  | 98% | 91% | 101% |  |  | 84% | 0.75 | fold change (FC) [16]: 0.43
O=c1cc(-c2ccc(O)c(O)c2)oc2cc(O)cc(O)c12 [LUTEOLIN] |  | 97% | 96% | inactive | 99% | 94% | 100% | 93% |  | 96% | 96% | 94% |  | Toxic |  | 0.59 | 
O=C1C[C@@H](c2ccccc2)Oc2cc(O)cc(O)c21 [PINOCEMBRIN] |  |  |  | inactive |  |  |  |  |  |  |  |  | 121% | Non-toxic |  |  | Activity [14]: 107%; viability at 24 h, 10 µM [19]: 111%; viability at 72 h, 1 µM [21]: 94%; viability at 72 h, 5 µM [22]: 95%; viability at 72 h, 10 µM [23]: 96%; viability at 144 h, 10 µM [24]: 98%; viability at 144 h, 5 µM [25]: 97%; viability at 1 day, 1 µM [26]: 109%; viability at 144 h, 1 µM [28]: 96%; viability at 24 h, 5 µM [29]: 110%
O=c1c(O)c(-c2cc(O)c(O)c(O)c2)oc2cc(O)cc(O)c12 [MYRICETIN] |  | 97% | 98% | inactive | 97% | 101% | 100% | 101% |  | 94% | 97% | 98% |  | Toxic |  | 0.62 | fold change (FC) [20]: 0.74
